Data on nine compounds can be found in PubChem BioAssay.

Active and inactive are the calls of the source.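 The calls were made as follows, unless noted: active = inhibition of the reporter signal at or above 50%; inactive = inhibition below 50%.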

Assay [1] in a line: inhibitors of TNFa-induced NFkB p65 translocation, primary screen, imaging, HUVEC, MLSMR starter and 10KST1 sets (AID 438;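 active = inhibition above 20% together with a positive visual image hit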;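 also: compound added about 3h40 before a 20 min TNFalpha stimulation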;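 as to inhibition: signal is the nuclear over cytoplasmic p65 intensity ratio per well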). The conditions noted are these: HUVEC TNFa-induced p65 nuclear translocation; cell count: measured here: nuclei count (cytotoxicity indicator), at 2.08 µM; inhibition: at 2 µM, stronger effect = higher value, 0% TNFa-plus-vehicle, 100% no-TNFa wells.
Assay [2] in a line: inhibitors of mutant huntingtin aggregation, primary screen, imaging, exon1htt(103Q)mCFP cells, high-content imaging (AID 483;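 active = visual image review flags a hit and inhibition of aggregation exceeds 20%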;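 also: compound exposure lasted 3 days before fixation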;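 as to nuclei count: percent of the per-plate median nuclei count of sample wells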). Conditions: exon1htt(103Q)mCFP cell line, aggregate imaging, at 2 µM; inhibition of aggregation: stronger effect = higher value; nuclei count: measured here: cell count, toxicity.
A short description of assay [3]: inhibitors of E-selectin induction by TNFa, primary screen, imaging, HUVEC, immunofluorescence, MLSMR starter and 10KST1 sets (AID 487;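 active = visually confirmed hit in the image check and inhibition above 20%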;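 as to inhibition: signal is fraction of cell area covered by stained E-selectin grains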;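 as to nuclei count: 100% = median nuclei count of all wells on the same plate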). The conditions noted are these: HUVEC TNFalpha-induced E-selectin immunofluorescence imaging, at 2 µM; inhibition: stronger effect = higher value; nuclei count: measured here: cell number, toxicity.
Assay [4] concerns the target Voltage-gated potassium channel subunit beta-2 (Rattus norvegicus) (UniProt P62483). Nature of the assay: KvBeta enzyme negative modulators, primary screen, biochemical, NADPH fluorescence (AID 622;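 active = fluorescence slope higher than the sample average by over 3 SD, cut at about -0.22 in these data, passing the limit was not always enough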;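 also: slope of raw intensity against log time taken from 70 to 1610 s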). The conditions noted are these: recombinant KvBeta, 4-cyanobenzaldehyde reduction, at 10 µM, stronger effect = higher value.
For assay [5] the target is unchanged. Nature of the assay: KvBeta positive modulators, primary screen, biochemical, NADPH fluorescence (AID 623;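 active = NADPH fluorescence slope more negative than the mean of all samples by about 3 SD, 99.7% confidence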;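 also: fluorescence intensity change per second fitted from 20 to 320 s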). Conditions: Recombinant KvBeta, NADPH fluorescence decrease slope, 10 min; at 10 µM; stronger effect = lower value.
Assay [6] deals with Muscarinic acetylcholine receptor M4 (Homo sapiens) (UniProt P08173). In words: compounds altering M4/GIRK thallium flux, either direction, primary screen, M4 allosteric agonist project, cell-based, HEK293 M4/GIRK, BTC-AM (AID 625;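 active = fluorescence slope after compound addition differing from the mean of all tested samples at 99.7% confidence, mostly higher but some lower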;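 also: thallium influx through GIRK channels coupled to M4 in HEK293 cells with BTC-AM dye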). The conditions noted are these: at 10 µM, actives lie on both sides. The method, boiled down:
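Assay system: HEK293 cells with M4 receptor and GIRK channels / Controls: carbachol and DMSO controls / Schedule: 1 h dye loading, 2 min kinetic read / Technique: kinetic fluorescence with BTC-AM dye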

Assay [7] in a line: inhibitors of Sendai virus-induced IRF3 signaling, primary screen, TLR/RLR signaling modifier project, cell-based, Sendai virus stimulus, luciferase, 10K MLSCN set (AID 602276;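 active = inhibition at or above 50% at 10 µM; inactive = inhibition below 50%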;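 also: firefly luciferase from ISG56 promoter only with Renilla not read in this screen; 0% = Sendai virus plus DMSO and 100% = medium plus DMSO without virus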). Conditions: HEK293 RL24 IRF3 luciferase reporter, at 10 µM, stronger effect = higher value.
Assay [8] in a line: inhibitors of poly I:C-induced TLR3 signaling, primary screen, cell-based, poly I:C stimulus, luciferase, 10K MLSCN set (AID 602277). Conditions: HEK293-TLR3 RL24 IRF3 luciferase reporter, at 10 µM, stronger effect = higher value. (In general: Reporter assays use an easily measured gene product as a stand-in for the process of interest.)

Voltage-gated potassium channel subunit beta-2 (Rattus norvegicus), sequence (P62483 whole entry, looked up): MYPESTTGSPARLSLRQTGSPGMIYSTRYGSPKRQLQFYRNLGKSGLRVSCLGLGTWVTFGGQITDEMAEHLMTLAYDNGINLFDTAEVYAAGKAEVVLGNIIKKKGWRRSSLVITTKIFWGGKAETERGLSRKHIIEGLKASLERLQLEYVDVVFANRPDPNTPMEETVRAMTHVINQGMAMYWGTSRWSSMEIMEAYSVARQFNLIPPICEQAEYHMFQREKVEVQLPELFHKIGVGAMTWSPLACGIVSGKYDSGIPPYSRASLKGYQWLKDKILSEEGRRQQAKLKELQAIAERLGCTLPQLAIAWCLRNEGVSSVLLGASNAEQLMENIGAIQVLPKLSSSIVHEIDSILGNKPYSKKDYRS
Muscarinic acetylcholine receptor M4 (Homo sapiens), sequence (P08173 whole entry, looked up): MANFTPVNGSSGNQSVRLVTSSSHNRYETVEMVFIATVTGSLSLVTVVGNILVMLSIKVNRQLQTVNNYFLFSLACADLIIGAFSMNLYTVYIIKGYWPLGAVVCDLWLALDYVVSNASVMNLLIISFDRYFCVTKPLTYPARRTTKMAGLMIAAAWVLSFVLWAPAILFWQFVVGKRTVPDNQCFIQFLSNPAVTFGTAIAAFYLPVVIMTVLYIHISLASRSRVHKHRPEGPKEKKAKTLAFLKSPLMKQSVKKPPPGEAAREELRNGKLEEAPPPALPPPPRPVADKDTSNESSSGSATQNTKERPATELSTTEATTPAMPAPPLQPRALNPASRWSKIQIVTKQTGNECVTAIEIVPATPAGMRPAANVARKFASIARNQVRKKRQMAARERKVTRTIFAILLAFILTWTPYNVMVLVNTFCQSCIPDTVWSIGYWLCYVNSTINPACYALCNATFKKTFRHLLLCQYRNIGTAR

As to `CN1CCN(C(=O)c2ccccc2N(Cc2ccccc2)S(C)(=O)=O)CC1`, the cell count in assay [1] was determined as 359. Further, the inhibition is 4% (inactive) in assay [1], -6% (inactive) in assay [3], -0.336% (inactive) in assay [7] and 4.8% (inactive) in assay [8]. For the same compound, the inhibition of aggregation in assay [2] was 2.7% (inactive). The nuclei count in assay [2] was determined as 111%; in assay [3], 110%. Further, the fluorescence slope in assay [4] was -0.596 (inactive); in assay [6], 0.00748 (inactive). Further, the NADPH fluorescence slope in assay [5] is -6.8e-05 (inactive).
Consider `COc1ccccc1NC(=O)N1CCCC1C(=O)NC1CCCCC1` (centres undefined), for which the cell count in assay [1] was 582. The inhibition is 0.4% (inactive) in assay [1], -19.7% (inactive) in assay [3], 15.6% (inactive) in assay [7] and 11.1% (inactive) in assay [8]. The inhibition of aggregation in assay [2] is 9% (inactive). Moreover, the nuclei count in assay [2] stood at 92.5%; in assay [3], 121%. Besides, the fluorescence slope was -0.227 (inactive) in assay [4] and 0.00721 (inactive) in assay [6]. The NADPH fluorescence slope in assay [5] is -2.2e-05 (inactive).
As to `COc1ccc(-c2cn3cc(C)ccc3n2)cc1OC`, the cell count in assay [1] came to 442. Further, the inhibition was -10.5% (inactive) in assay [1], -4.7% (inactive) in assay [3], 29.4% (inactive) in assay [7] and -10.4% (inactive) in assay [8]. In assay [2], the inhibition of aggregation is -3.3% (inactive). Further, the nuclei count in assay [2] was found to be 103%; in assay [3], 109%. The values for the fluorescence slope in assay [4] and in assay [6] were -0.357 (inactive) and 0.00466 (inactive), respectively. In addition, in assay [5], the NADPH fluorescence slope is -3e-05 (inactive).
As for `Cc1cccn2cc(-c3ccccc3)nc12`, in assay [1], the cell count amounted to 394. Moreover, the inhibition in assay [1] was 1.7% (inactive); in assay [3] it was -36.2% (inactive); in assay [7] it was 2.94% (inactive); in assay [8], -39.3% (inactive). Moreover, in assay [2], the inhibition of aggregation was -5.2% (inactive). Besides, the nuclei count was determined as 103% in assay [2] and 89.3% in assay [3]. In addition, the fluorescence slope is -0.557 (inactive) in assay [4] and 0.00519 (inactive) in assay [6]. For the same compound, in assay [5], the NADPH fluorescence slope is -1.4e-05 (inactive).
For the compound `Cc1[nH]c(=O)[nH]c(=O)c1S(=O)(=O)N1CCN(c2cccc(Cl)c2)CC1`, the cell count in assay [1] worked out at 799. The inhibition was 4.2% (inactive) in assay [1], -160% (inactive) in assay [3], -13.2% (inactive) in assay [7] and -11.6% (inactive) in assay [8]. In addition, the inhibition of aggregation in assay [2] was -23.7% (inactive). For the same compound, the nuclei count in assay [2] stood at 104%; in assay [3], 126%. Moreover, the fluorescence slope in assay [4] was -0.567 (inactive); in assay [6], 0.0059 (inactive). The NADPH fluorescence slope in assay [5] was -1.8e-05 (inactive).
Take `FC(F)(F)c1cc(-c2ccco2)nc(-n2nnc3ccccc32)n1`: in assay [1], the cell count turned out to be 529. Further, the inhibition in assay [1] is -6.9% (inactive); in assay [3], -12% (inactive); in assay [7] it was 15.2% (inactive); in assay [8] it was 22.4% (inactive). The inhibition of aggregation in assay [2] was -8.6% (inactive). Further, the nuclei count in assay [2] was 109%; in assay [3] it was 101%. The fluorescence slope in assay [4] is -0.562 (inactive); in assay [6] it was 0.00724 (inactive). Besides, the NADPH fluorescence slope in assay [5] is 1.3e-05 (inactive).
For `COc1ccc(C2C(C(C)=O)=C(C)N=c3s/c(=C\c4ccc5c(c4)OCO5)c(=O)n32)c(OC)c1` (centres undefined), the cell count in assay [1] came out at 340. Besides, the inhibition is -19.3% (inactive) in assay [1], 3.3% (inactive) in assay [3], -6% (inactive) in assay [7] and 20.7% (inactive) in assay [8]. Moreover, the inhibition of aggregation in assay [2] was 12.7% (inactive). The nuclei count is 118% in assay [2] and 115% in assay [3]. Moreover, the fluorescence slope is -0.568 (inactive) in assay [4] and 0.00431 (inactive) in assay [6]. Further, the NADPH fluorescence slope in assay [5] is -1.5e-05 (inactive).
With `Cc1nc2ccccc2c(=O)n1NC(=O)c1c(O)c2c(n(CC(C)C)c1=O)CCCC2`, the cell count in assay [1] was determined as 439. Further, the inhibition in assay [1] was 4% (inactive); in assay [3], 21.1% (inactive); in assay [7], 18.5% (inactive); in assay [8], 13.4% (inactive). In assay [2], the inhibition of aggregation is 9.9% (inactive). In addition, the nuclei count in assay [2] worked out at 76.7%; in assay [3], 101%. Besides, the fluorescence slope in assay [4] was -0.558 (inactive); in assay [6], 0.00523 (inactive). The NADPH fluorescence slope in assay [5] was -5e-05 (inactive).
Regarding `Cn1nc(-c2ccc(C(=O)N3CCN(c4ccccc4)CC3)cc2)c2ccccc2c1=O`, the cell count in assay [1] turned out to be 769. The inhibition was -4% (inactive) in assay [1], -13.7% (inactive) in assay [3], -31.8% (inactive) in assay [7] and -26.4% (inactive) in assay [8]. Also, in assay [2], the inhibition of aggregation was 10.9% (inactive). Also, the nuclei count in assay [2] is 90.3%; in assay [3], 110%. The figures for the fluorescence slope in assay [4] and in assay [6] were -0.552 (inactive) and 0.00744 (inactive), respectively. Besides, in assay [5], the NADPH fluorescence slope was -4.4e-05 (inactive).

As usually defined, the inhibition is the drop in the measured response relative to a control, in per cent.
